Source: ChEMBL document CHEMBL4359823, “Switching on the activity of 1,5-diaryl-pyrrole derivatives against drug-resistant ESKAPE bacteria: Structure-activity relationships and mode of action studies” (Eur J Med Chem, 2019)
Converted amounts (≈) assume the structure as drawn. The source made the active and inactive calls. The rule behind the calls is not given here.

What was measured:
Klebsiella pneumoniae [1] = test: Antibacterial activity against Klebsiella pneumoniae M6 measured after overnight incubation in presence of polymyxin B nonapeptide by microbroth dilution method; format: functional
Escherichia coli [2] = test: Antibacterial activity against Escherichia coli NCTC12923 measured after overnight incubation by microbroth dilution method; format: functional
How it was run: (§1)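 Microbroth dilution MIC. Compound DMSO stocks were diluted in water as a 2-fold series. Overnight TSB cultures were back-diluted to OD 0.01 and mixed 1:1 with compound. Plates were incubated overnight at 37 °C. MIC was the lowest concentration without visible growth (<0.1 OD600), run in duplicate.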

Enterococcus faecalis [3] = test: Antibacterial activity against vancomycin resistant Enterococcus faecalis NCTC12204 measured after overnight incubation by microbroth dilution method; format: functional
How it was run: (§2)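 Microbroth dilution: DMSO stocks diluted in water, 2-fold series. Overnight TSB cultures back-diluted to OD 0.01 and mixed 1:1 with compound. Incubated overnight at 37 °C; MIC taken as lowest concentration without visible growth (<0.1 OD600). Run in duplicate; matching DMSO levels checked for effect on growth.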

Klebsiella pneumoniae [4] = test: Antibacterial activity against Klebsiella pneumoniae M6 measured after overnight incubation by microbroth dilution method; format: functional; how it was run: as §1
Pseudomonas aeruginosa [5] = test: Antibacterial activity against Pseudomonas aeruginosa NCTC13437 measured after overnight incubation by microbroth dilution method; format: functional; how it was run: as §1
Staphylococcus aureus [6] = test: Antibacterial activity against methicillin resistant Staphylococcus aureus NCTC13616 measured after overnight incubation by microbroth dilution method; format: functional; how it was run: as §2
Staphylococcus aureus [7] = test: Antibacterial activity against methicillin resistant Staphylococcus aureus NCTC13277 measured after overnight incubation by microbroth dilution method; format: functional; how it was run: as §2
Enterococcus faecalis [8] = test: Antibacterial activity against vancomycin resistant Enterococcus faecalis NCTC12201 measured after overnight incubation by microbroth dilution method; format: functional; how it was run: as §2
Staphylococcus aureus [9] = test: Antibacterial activity against methicillin sensitive Staphylococcus aureus NCTC 6571 measured after overnight incubation by microbroth dilution method; format: functional; how it was run: as §2
Acinetobacter baumannii [10] = test: Antibacterial activity against Acinetobacter baumannii AYE measured after overnight incubation by microbroth dilution method; format: functional; how it was run: as §1
Acinetobacter baumannii [11] = test: Antibacterial activity against Acinetobacter baumannii AYE measured after overnight incubation in presence of polymyxin B nonapeptide by microbroth dilution method; format: functional
Acinetobacter baumannii [12] = test: Antibacterial activity against Acinetobacter baumannii ATCC 17978 measured after overnight incubation by microbroth dilution method; format: functional; how it was run: as §1
Pseudomonas aeruginosa [13] = test: Antibacterial activity against Pseudomonas aeruginosa NCTC13437 measured after overnight incubation in presence of polymyxin B nonapeptide by microbroth dilution method; format: functional
Acinetobacter baumannii [14] = test: Antibacterial activity against Acinetobacter baumannii ATCC 17978 measured after overnight incubation in presence of polymyxin B nonapeptide by microbroth dilution method; format: functional
Klebsiella pneumoniae [15] = test: Antibacterial activity against Klebsiella pneumoniae NCTC13368 measured after overnight incubation by microbroth dilution method; format: functional; how it was run: as §1
Enterococcus faecalis [16] = test: Antibacterial activity against vancomycin sensitive Enterococcus faecalis NCTC775 measured after overnight incubation by microbroth dilution method; format: functional; how it was run: as §2
Pseudomonas aeruginosa [17] = test: Antibacterial activity against Pseudomonas aeruginosa PAO1 measured after overnight incubation by microbroth dilution method; format: functional; how it was run: as §1
Pseudomonas aeruginosa [18] = test: Antibacterial activity against Pseudomonas aeruginosa PAO1 measured after overnight incubation in presence of polymyxin B nonapeptide by microbroth dilution method; format: functional
Klebsiella pneumoniae [19] = test: Antibacterial activity against Klebsiella pneumoniae NCTC13368 measured after overnight incubation in presence of polymyxin B nonapeptide by microbroth dilution method; format: functional
Pseudomonas aeruginosa [20] = test: Antibacterial activity against Pseudomonas aeruginosa PAO1 measured after overnight incubation in presence of phenylalanine arginine beta-naphthylamide by microbroth dilution method; format: functional; how it was run: as §1
Escherichia coli [21] = test: Antibacterial activity against Escherichia coli NCTC12923 measured after overnight incubation in presence of polymyxin B nonapeptide by microbroth dilution method; format: functional
Staphylococcus aureus [22] = test: Bacteriostatic activity against methicillin resistant Staphylococcus aureus NCTC13616 at 4 times MIC measured at 0 to 24 hrs by time kill assay
Pseudomonas aeruginosa [23] = test: Antibacterial activity against Pseudomonas aeruginosa NCTC13437 measured after overnight incubation in presence of phenylalanine arginine beta-naphthylamide by microbroth dilution method; format: functional; how it was run: as §1
Klebsiella pneumoniae [24] = test: Antibacterial activity against Klebsiella pneumoniae NCTC13368 measured after overnight incubation in presence of phenylalanine arginine beta-naphthylamide by microbroth dilution method; format: functional; how it was run: as §1
DNA gyrase = DNA gyrase (Staphylococcus aureus, UniProt P0A0K8+P20831, S84L); test: Inhibition of Staphylococcus aureus DNA gyrase S84L mutant; format: protein-complex assay
Enterococcus faecalis [25] = test: Bacteriostatic activity against vancomycin resistant Enterococcus feacalis NCTC12204 at 4 times MIC measured at 0 to 24 hrs by time kill assay
Acinetobacter baumannii [26] = test: Antibacterial activity against Acinetobacter baumannii ATCC 17978 measured after overnight incubation in presence of phenylalanine arginine beta-naphthylamide by microbroth dilution method; format: functional; how it was run: as §1
Staphylococcus aureus [27] = test: Antibacterial activity against Staphylococcus aureus NCTC13616 assessed as generation of drug resistance at 2 times MIC measured after 48 hrs by agar-based microbroth dilution method; format: functional
How it was run: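 Agar method: exponentially growing bacteria, in known numbers, plated on agar with doubling compound concentrations at and above the MIC; incubated 48 hours. Colonies growing above the MIC were picked and re-tested by microbroth MIC for raised resistance. Resistance frequency reported at 2xMIC.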

[28] = Inhibition of Staphylococcus aureus DNA gyrase subunit A2B2 using relaxed pBR322 DNA as substrate measured after 30 mins in presence of ATP by ethidium bromide-based gel electrophoresis
How it was run: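 Supercoiling assay with S. aureus wild-type or S84L gyrase and relaxed pBR322, with or without varying compound, at 37 °C for 30 min. The reaction was stopped with STEB and extracted with chloroform:isoamyl alcohol (24:1). The aqueous phase was run on a 1% agarose gel and the supercoiled band quantified. IC50 came from at least three independent replicates.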

Acinetobacter baumannii [29] = test: Antibacterial activity against Acinetobacter baumannii AYE measured after overnight incubation in presence of phenylalanine arginine beta-naphthylamide by microbroth dilution method; format: functional; how it was run: as §1
HEK293 = test: Cytotoxicity again human HEK293 cells measured after 24 hrs by XTT assay; format: cell-based; details: HEK293, 24 h
How it was run: (§3)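 Cells were grown in EMEM with glutamine, 10% FBS and non-essential amino acids at 37 °C, 10% CO2. Seeding was 1 x 10^5 cells/mL (HEK293) or 4 x 10^4 cells/mL (HeLa), then 24 h adherence. Doubling compound dilutions were applied for 24 h. XTT/PMS was added for 4 h in the dark, with absorbance read at 450 nm. Untreated cells were the 100% control and water-treated cells the 0% control; IC50 was fitted.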

Escherichia coli [30] = test: Antibacterial activity against Escherichia coli NCTC12923 measured after overnight incubation in presence of phenylalanine arginine beta-naphthylamide by microbroth dilution method; format: functional; how it was run: as §1
Klebsiella pneumoniae [31] = test: Antibacterial activity against Klebsiella pneumoniae M6 measured after overnight incubation in presence of phenylalanine arginine beta-naphthylamide by microbroth dilution method; format: functional; how it was run: as §1
Enterococcus faecium = test: Antibacterial activity against Enterococcus faecium NCTC12204 assessed as generation of drug resistance at 2 times MIC measured after 48 hrs by agar-based microbroth dilution method
HeLa = test: Cytotoxicity again human HeLa cells measured after 24 hrs by XTT assay; format: cell-based; how it was run: as §3

Structure (SMILES)	MIC (Klebsiella pneumoniae [1])	MIC (Escherichia coli [2])	MIC (Enterococcus faecalis [3])	MIC (Klebsiella pneumoniae [4])	MIC (Pseudomonas aeruginosa [5])	MIC (Staphylococcus aureus [6])	MIC (Staphylococcus aureus [7])	MIC (Enterococcus faecalis [8])	MIC (Staphylococcus aureus [9])	MIC (Acinetobacter baumannii [10])	MIC (Acinetobacter baumannii [11])	MIC (Acinetobacter baumannii [12])	MIC (Pseudomonas aeruginosa [13])	MIC (Acinetobacter baumannii [14])	MIC (Klebsiella pneumoniae [15])	MIC (Enterococcus faecalis [16])	MIC (Pseudomonas aeruginosa [17])	MIC (Pseudomonas aeruginosa [18])	MIC (Klebsiella pneumoniae [19])	other results
Cc1c(CNC2CCCCC2)cc(-c2ccc(Cl)cc2)n1-c1ccc(Cl)cc1	64 µg/mL	> 128 µg/mL	2 µg/mL (≈ 4.84 µM)	> 128 µg/mL	> 128 µg/mL	4 µg/mL (≈ 9.68 µM)	4 µg/mL (≈ 9.68 µM)	4 µg/mL (≈ 9.68 µM)	4 µg/mL (≈ 9.68 µM)	128 µg/mL (≈ 310 µM)	8 µg/mL	64 µg/mL (≈ 155 µM)	32 µg/mL	4 µg/mL	> 128 µg/mL	4 µg/mL (≈ 9.68 µM)	> 128 µg/mL	> 128 µg/mL	> 128 µg/mL	
Cc1c(CNC2CCCCCC2)cc(-c2ccc(Cl)cc2)n1-c1ccc(C(C)C)cc1	> 128 µg/mL	> 128 µg/mL	2 µg/mL (≈ 4.6 µM)	> 128 µg/mL	> 128 µg/mL	4 µg/mL (≈ 9.19 µM)	4 µg/mL (≈ 9.19 µM)	2 µg/mL (≈ 4.6 µM)	4 µg/mL (≈ 9.19 µM)	> 128 µg/mL	4 µg/mL	32 µg/mL (≈ 73.6 µM)	16 µg/mL	2 µg/mL	> 128 µg/mL	2 µg/mL (≈ 4.6 µM)	> 128 µg/mL	16 µg/mL	> 128 µg/mL	MIC (Pseudomonas aeruginosa [20]): 128 µg/mL; MIC (Escherichia coli [21]): 2 µg/mL; Activity (Staphylococcus aureus [22]): Active; MIC (Pseudomonas aeruginosa [23]): > 128 µg/mL; MIC (Klebsiella pneumoniae [24]): > 128 µg/mL; IC50 (DNA gyrase): 43.7 µM; Activity (Enterococcus faecalis [25]): Active; MIC (Acinetobacter baumannii [26]): 4 µg/mL; Activity (Staphylococcus aureus [27]): <7.6e-08; IC50 [28]: 15.49 µg/mL; MIC (Acinetobacter baumannii [29]): 4 µg/mL; IC50 (HEK293): 1.95 to 2.83 µg/mL (≈ 4.48 to 6.5 µM); MIC (Escherichia coli [30]): 8 µg/mL; MIC (Klebsiella pneumoniae [31]): > 128 µg/mL; Activity (Enterococcus faecium): <9.4e-08; IC50 (HeLa): 1.95 to 2.83 µg/mL (≈ 4.48 to 6.5 µM)
